STAT3 act-1: increases IL-6 driven STAT3 reporter signal; U3A cells, IL-6 STAT3-luciferase reporter, luminescence; 100% = signal with IL-6 EC80 alone; activation (% of control), % at 5.6 µM; 190,000 tested, 0.91% active; AID 871;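 active means activation above the screen-wide mean of compound activation plus 3 SD, cut at about 130% in these data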;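 further: 0% = background luminescence of wells with medium and substrate only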
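Material: STAT1-lacking human U3A cells, STAT3 luciferase reporter | Benchmarks: IL-6-only wells as 100% reference | Probe or stimulus: IL-6 (33 ng/mL) | Timing: Compound 1 h, then IL-6 6 h at 37 °C | Detection: Luminescence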
STAT1 inh: reduces IFN-gamma driven STAT1 reporter signal. NIH 3T3 STAT1-luciferase reporter, luminescence. inhibition, % at 5.5 µM. 200,000 tested, 0.35% active. AID 920;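 active means inhibition above a set limit, the mean inhibition across all tested compounds plus 3 SD, cut at about 34% in these data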;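 further: 0% = IFN-gamma with DMSO and 100% = IFN-gamma with 300 µM nifuroxazide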
APP 5'UTR act: APP 5'UTR luciferase reporter activation. SH-SY5Y APP 5'UTR luciferase reporter, luminescence; zero percent = DMSO vehicle wells. activation, % at 2 µM. 190,000 tested, 1% active;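 active means activation above a set limit, based on mean plus 3 SD of controls, cut at about 140% in these data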
STAT1 act-1: STAT1 signaling activation; NIH 3T3 STAT1-luciferase reporter, IFN-gamma, luminescence; 100% = IFN-gamma alone, no compound; activation (% of control), % at 5.5 µM; 200,000 tested, 2.6% active; AID 932;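 active means activation above the screen-wide mean activation plus 3 SD, cut at about 130% in these data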;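 further: raw ratio to IFN-gamma control signal so 100% means no change and 0% no light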
STAT3 inh: inhibitors of IL-6 induced STAT3 signaling | 190,000 tested, 0.89% active | U3A cells, IL-6 STAT3-luciferase reporter, luminescence; host cell line lacks STAT1 | inhibition, % at 5.5 µM;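 active means inhibition above the mean inhibition across all screened compounds plus 3 SD, cut at about 44% in these data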;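 further: 0% = DMSO only wells and 100% = 100 µM nifuroxazide control wells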
NF-kB neuron act: compounds increasing NF-kB expression in human neuronal cells; NF-kB reporter expression; active compounds read high; 190,000 tested, 1.6% active; fold change at 12.5 µM; AID 1239; in the data active means fold change above about 3.3
STAT3 act-2: STAT3 activation, confirmation assay; 1,200 tested, 64% active; shares compounds with STAT3 act-1; U3A STAT3-luciferase reporter, IL-6 potentiation, luminescence; U3A cells lack STAT1; 100 means same as IL-6 alone; AID 1267; potentiation (% of control), % at 5.7 µM;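 active means percent activation of the STAT3 luciferase reporter above a set limit taken from the earlier primary screen, cut at about 130% in these data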;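 further: 0% = background signal of medium plus substrate and 100% = median of IL-6 with DMSO wells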
NFkB act 2: NF-kappaB activation in STAT3 activator counter-screen. shares compounds with STAT3 act-1. activation (% of control), % at 5.7 µM. 1,200 tested, 11% active. human cells, NF-kappaB reporter activation; in the data active means activation above about 120%;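 further: reporter induced by TNF-alpha stimulation; 100% = median of stimulated DMSO wells and 0% = no signal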
STAT1 act-2: STAT1 activation in STAT3 activator counter-screen; NIH 3T3 STAT1-luciferase reporter, IFN-gamma, luminescence; 1,200 tested, 13% active; shares compounds with STAT3 act-1; activation (% of control), % at 5.7 µM;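 active means activation above the solvent-only control well mean plus 3 SD, set per screening run, cut at about 120% in these data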;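 further: 100% = IFN-gamma with DMSO median signal so 100% means no change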
* hit, by the source's call; x = no result given; ! = repeats disagree. Most compounds without a hit are left out; they make up all but 4.9% or so of the library.

SMILES | STAT3 act-1 | STAT1 inh | APP 5'UTR act | STAT1 act-1 | STAT3 inh | NF-kB neuron act | STAT3 act-2 | NFkB act 2 | STAT1 act-2
O=c1c2c3c(sc2nc2n1CCCCC2)CCC3 | 116 | -6 | 8 | 105 | -12 | 1.6 | x | x | x
CC1=C(C(=O)OCC2CCCO2)C(c2coc3ccccc3c2=O)C2=C(CCCC2=O)N1 (stereo not drawn) | 143* | -7 | 10 | 107 | -36 | 0.98 | 161* | 102 | 108
COc1cc(OC)cc(-c2nc(-c3ccc(Br)cc3)no2)c1 | 91 | -1 | -5 | 101 | 13 | 1.8 | x | x | x
CCOc1ccc(N(C(=O)C2CCCO2)C2C=CS(=O)(=O)C2)cc1 (stereo not drawn) | 105 | 1 | 28 | 99 | 1 | 1.1 | x | x | x
Cc1ccccc1OCC(=O)Nc1cccc2nsnc12 | 150* | 8 | 3 | 86 | -57 | 1.2 | 129 | 110 | 107
COc1ccc2[nH]c(=O)c3c(c2c1)OC(C)(C)C=C3 | 137* | 4 | -10 | 96 | -41 | 1 | 126 | 86 | 103
CCOCC(=O)N1CCc2ccccc21 | 151* | -1 | 10 | 100 | -60 | 1.5 | 139* | 103 | 97
Cc1cccc(C2c3[nH]c4ccccc4c3CCN2Cc2cnn(-c3ccc(F)cc3)c2)n1 (stereo not drawn) | 150* | -2 | 4 | 101 | -50 | 1 | 152* | 102 | 95
CCCCC(=O)OCC(=O)Nc1ccc(C)c(F)c1 | 107 | -5 | -5 | 102 | -4 | 1.1 | x | x | x
Cc1ccc2nc(-c3ccc(NC(=S)NCCC(C)C)cc3)sc2c1 | 90 | -30 | 134 | 127 | 18 | x | x | x | x
N#C/C(=C/c1ccccc1[N+](=O)[O-])c1nc(C2CC2)cs1 | 147* | 3 | 12 | 98 | -57 | 1.1 | 158* | 108 | 119
CCCCc1ccc(NC(=S)NCc2cccnc2)cc1 | 88 | 2 | 16 | 101 | 13 | 0.94 | x | x | x
O=C(CSc1ccc(Cl)cc1Cl)N1CCC(c2nc3ccccc3s2)CC1 | 107 | 0 | 5 | 100 | -3 | 0.96 | x | x | x
O=C1NC(=S)N/C1=C\c1ccc(N2CCOCC2)cc1 | 96 | -24 | 10 | 121 | 6 | 1.3 | x | x | x
Cc1ccc(-c2csc(N/N=C/c3ccco3)n2)cc1 | 80 | -17 | 25 | 116 | 26 | 2.9 | x | x | x
S=C(NN=C(C1CC1)C1CC1)Nc1ccccc1 | 97 | -8 | 14 | 106 | 6 | 1.4 | x | x | x
CN1CCc2c(sc3ncn4nc(-c5ccccc5O)nc4c23)C1 | 182* | -6 | -9 | 106 | -98 | 1.2 | 164* | 107 | 101
O=C(NC(=S)Nc1nc(-c2ccccc2)cs1)c1ccco1 | 139* | 0 | 2 | 98 | -37 | 1.5 | 140* | 103 | 95
Fc1cccc(Cl)c1/C=N/Nc1ccccn1 | 138* | -30 | 18 | 128 | -42 | 1.8 | 144* | 113 | 127*
Cc1cnc(NC(=O)c2c(O)c3cccc4c3n(c2=O)CCC4)s1 | 165* | -2 | 3 | 102 | -72 | 1.3 | 149* | 101 | 102
COc1ccc(/C(N)=N/OC(=O)Oc2ccccc2)cc1OC | 106 | 4 | 3 | 97 | -4 | 0.92 | x | x | x
CCOC(=O)N1CCC(NC(=O)c2cc3c(-c4ccc(Cl)cc4)nn(C)c3s2)CC1 | 151* | 12 | 12 | 89 | -56 | 0.82 | 124 | 96 | 90
O=C1C2=C(Nc3ccccc3SC2c2ccco2)c2ccccc21 (stereo not drawn) | 137* | -6 | 21 | 105 | -36 | 1 | 125 | 102 | 105
O=S(=O)(c1ccc(Br)cc1)N1CCN(c2cc(-c3ccccc3)nc3ncnn23)CC1 | 146* | -1 | -13 | 102 | -46 | 0.8 | 108 | 99 | 96
O=C(NCc1ccccc1)c1cccc(COc2ccccc2Cl)c1 | 115 | -9 | 112 | 108 | -11 | 1.8 | x | x | x
SMILES | STAT3 act-1 | STAT1 inh | APP 5'UTR act | STAT1 act-1 | STAT3 inh | NF-kB neuron act | STAT3 act-2 | NFkB act 2 | STAT1 act-2
Cn1c(C(=O)c2ccccc2[N+](=O)[O-])nc2ccccc21 | 145* | -6 | -6 | 106 | -49 | 0.99 | 142* | 96 | 94
COc1ccccc1/C=N/Nc1cc(N(C)C)nc(N(C)C)n1 | 99 | 7 | 2 | 91 | 7 | 1.1 | x | x | x
Nc1nc(-c2ccc(Cl)cc2)nn1C(=O)c1cccs1 | 146* | 7 | -1 | 95 | -48 | 1.1 | 145* | 103 | 91
O=C(c1cc2ccccc2o1)N1CCN(c2ccccc2Cl)CC1 | 97 | 3 | 10 | 97 | 7 | 1.1 | x | x | x
Cc1ccc(CNC(=O)C2CC(c3ccccc3[N+](=O)[O-])=NO2)cc1 (stereo not drawn) | 156* | -4 | -4 | 104 | -52 | 0.98 | 174* | 108 | 112
CCOC(=O)c1c(C)[nH]c(C(=O)COC(=O)CCSc2ccccc2)c1C | 109 | -16 | 39 | 115 | -9 | 1.2 | x | x | x
Brc1ccccc1-c1nnc(CSc2nnnn2-c2ccccc2)o1 | 107 | -5 | 10 | 104 | -1 | 1.1 | x | x | x
Cc1ccc(-n2c(SCC(=O)N3CCCc4ccccc43)nnc2-c2cccnc2)c(C)c1 | 85 | 0 | -25 | 100 | 20 | 0.72 | x | x | x
O=C(NCc1ccco1)c1cnc2sccn2c1=O | 96 | 5 | -1 | 96 | 13 | 0.99 | x | x | x
CCOC(=O)c1cnn(-c2ncnc3sc(CC)cc23)c1N | 144* | -2 | 2 | 102 | -49 | 1.4 | 147* | 111 | 111
OC1(c2ccccc2)c2ccccc2-c2ncccc21 (stereo not drawn) | 137* | -4 | -8 | 103 | -41 | 1.1 | 134* | 98 | 100
O=C(CNc1ccccc1)N/N=C/c1c[nH]c2ccccc12 | 112 | -8 | -8 | 107 | -14 | 0.76 | x | x | x
CCCCc1nnc(NC(=O)C(C)Sc2nc(O)c(Cc3ccccc3)c(=O)[nH]2)s1 (stereo not drawn) | 99 | -9 | -3 | 107 | 8 | 1.3 | x | x | x
COc1ccc(-n2ncc3c(SCC(=O)N4CCN(c5ccccc5OC)CC4)ncnc32)cc1 | 95 | -3 | -8 | 103 | 10 | 0.54 | x | x | x
COc1cc2c(cc1OC)CN(C(C)C(=O)N1CCc3ccccc31)CC2 (stereo not drawn) | 106 | -6 | -2 | 105 | -11 | 0.86 | x | x | x
Cc1cccc(NC(=O)CCSc2nnc(Cc3ccccc3)o2)c1 | 101 | 3 | -3 | 98 | 1 | 1.1 | x | x | x
CC(C)Sc1nc2c([nH]c3ccccc32)c(=O)n1C | 158* | 10 | 0 | 91 | -61 | 1.2 | 159* | 92 | 87

From PubChem
